Our source for the GI50 and Activity values is ChEMBL document CHEMBL1828626, “Thiazolyl N-benzyl-substituted acetamide derivatives: synthesis, Src kinase inhibitory and anticancer activities” (2011).

One experiment has as its system NIH3T3. The experiment in a line: Inhibition of constitutively active human c-SRC527F mutant-induced growth inhibition in mouse NIH3T3 cells after 3 days by MTT assay. It is filed as cell-based. The essentials: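 NIH3T3 cells carrying constitutively active human c-Src527F were seeded at 4500 cells/well in DMEM/10% FBS and left overnight. They were then exposed for 3 days at 37 °C to a 5-point 2-fold dilution series (n = 3). Growth % = (T−T0)/(C−T0) × 100; GI50 taken from curves.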
(Formazan colour is commonly taken as a measure of viable cells.)

The test system of a further experiment is SYF. The experiment can be described thus: Inhibition of constitutively active human c-Src527F mutant-induced growth inhibition in src, yes and fyn-deficient mouse SYF cells after 2 days by MTT assay. Type of experiment: cell-based. The essentials: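 SYF cells (Src/Yes/Fyn knockout) re-expressing c-Src527F were plated at 3500 cells/well in DMEM/10% FBS overnight. Compound was added as a 5-point 2-fold serial dilution in triplicate for 2 days at 37 °C, 5% CO2. GI50 comes from growth % = (T−T0)/(C−T0) × 100, with T0 from day-zero wells.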

The subject of experiment [1] is CCRF-CEM. The experiment in a line: Antiproliferative activity against human CCRF-CEM cells at 50 uM after 72 hrs relative to control. Type of experiment: functional. The essentials:
(§1)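 Cells cultured in EMEM (HT-29, BT-20) or RPMI (CCRF-CEM) with 10% FBS at 37 °C, 5% CO2. Seeded at 5000 cells/well and treated 72 h after seeding with 50 μM compound, in triplicate, for 24-72 h. CellTiter 96 AQueous One reagent added for 1 h; formazan A490. Survival is (treated − medium blank)/(untreated control − blank) × 100%.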

Experiment [2] concerns BT-20. The experiment in a line: Antiproliferative activity against human BT20 cells at 50 uM after 72 hrs relative to control. Type of experiment: functional. The essentials:
as §1

For another experiment, the system named is HT-29. The experiment in a line: Antiproliferative activity against c-Src overexpressing human HT-29 cells at 50 uM after 24 to 72 hrs relative to control. Type of experiment: functional. The essentials: as §1
The test system of experiment [3] is BT-20. The experiment in a line: Antiproliferative activity against human BT20 cells at 10 uM after 72 hrs relative to control. Type of experiment: functional, cell-based. The essentials: (§2)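 BT-20 in EMEM or CCRF-CEM in RPMI, with 10% FBS, at 37 °C, 5% CO2. Seeded at 5000 cells/well and exposed 72 h after seeding to 10 μM agent, in triplicate. Readout is CellTiter 96 AQueous One, 1 h, A490. Growth is given as percent of untreated control after medium-blank subtraction.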

In experiment [4] the test system is CCRF-CEM. The experiment can be described thus: Antiproliferative activity against human CCRF-CEM cells at 10 uM after 72 hrs relative to control. It is filed as functional, cell-based. The essentials: as §2

SMILES strings stand for the structures. Calls of active or inactive are those of the source. The rule behind the calls is not given here.

What is called GI50 is the concentration at which growth is held to half of that of the control. A high value points to lower sensitivity of the cells. Regarding `O=C(Cc1ccc(-c2ccc(OCCN3CCOCC3)cc2)cn1)NCc1ccccc1`, the GI50 in the experiment with NIH3T3 turned out to be 0.023 µM; in the experiment on SYF, 0.039 µM.

For `O=C(Cc1csc(-c2ccc(OCCN3CCOCC3)cc2)n1)NCc1ccccc1Cl`, the Activity in the experiment with CCRF-CEM [1] and in the experiment on BT-20 [2] was 30% in each case. Also, the GI50 in the experiment with NIH3T3 was 7.93 µM; in the experiment with SYF it was 13 µM.

Turning to `O=C(Cc1csc(-c2ccc(OCCN3CCOCC3)cc2)n1)NCc1ccccc1`, the Activity in the experiment on CCRF-CEM [1] and with BT-20 [2] was 30% in each case. Moreover, the figures for the GI50 with NIH3T3 and in the experiment with SYF were 1.34 µM and 2.3 µM, respectively.

On to `Cc1ccc(CNC(=O)Cc2csc(-c3ccc(OCCN4CCOCC4)cc3)n2)cc1`, for which the Activity with CCRF-CEM [1] amounted to 61%; in the experiment on HT-29, 54%. In addition, the GI50 stood at 4.76 µM in the experiment on NIH3T3 and 7.23 µM in the experiment with SYF.

Regarding `O=C(Cc1csc(-c2ccc(OCCN3CCOCC3)cc2)n1)NCc1ccc(F)cc1`, the Activity in the experiment on CCRF-CEM [1] worked out at 71%; in the experiment with HT-29 it was 54%. In addition, the values for the GI50 with NIH3T3 and in the experiment on SYF were 1.49 µM and 2.51 µM, respectively.

Turning to `COc1cccc2c1C(=O)c1c(O)c3c(c(O)c1C2=O)C[C@@](O)(C(=O)CO)C[C@@H]3O[C@H]1C[C@H](N)[C@H](O)[C@H](C)O1`, the outcome in the experiment with BT-20 [3] and with CCRF-CEM [4] was Active.

As to `O=C(Cc1csc(-c2ccc(OCCN3CCOCC3)cc2)n1)NCc1ccc(Cl)c(Cl)c1`, the figures for the Activity in the experiment on CCRF-CEM [1] and in the experiment with HT-29 were 69% and 54%, respectively. Further, the values for the GI50 in the experiment with NIH3T3 and with SYF were 12.3 µM and 12.5 µM, respectively.
